The target of assay [1] is Dual specificity protein phosphatase 3 (Homo sapiens, UniProt P51452). The assay is described as follows: Inhibitory Activity against Recombinant Human VHR. Summed up: (§1)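 GST-fusion enzyme (Cdc25B₂, VHR) or human recombinant PTP1B, with O-methyl fluorescein phosphate as substrate in a miniaturized microtiter format. After 60 min at ambient temperature, product fluorescence was read (excitation 485/20, emission 530/30). IC50 values were taken from concentration–response data.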
Chain of Dual specificity protein phosphatase 3 (P51452 whole entry, the tested form may be a part): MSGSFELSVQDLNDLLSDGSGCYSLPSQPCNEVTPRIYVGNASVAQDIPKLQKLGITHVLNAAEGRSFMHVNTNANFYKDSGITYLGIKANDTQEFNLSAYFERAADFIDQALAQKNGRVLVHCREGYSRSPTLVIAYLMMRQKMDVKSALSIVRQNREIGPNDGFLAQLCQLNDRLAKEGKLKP

Assay [2] deals with T1, Tyrosine-protein phosphatase non-receptor type 1 (Homo sapiens, UniProt P18031).
T1 sequence (P18031 whole entry): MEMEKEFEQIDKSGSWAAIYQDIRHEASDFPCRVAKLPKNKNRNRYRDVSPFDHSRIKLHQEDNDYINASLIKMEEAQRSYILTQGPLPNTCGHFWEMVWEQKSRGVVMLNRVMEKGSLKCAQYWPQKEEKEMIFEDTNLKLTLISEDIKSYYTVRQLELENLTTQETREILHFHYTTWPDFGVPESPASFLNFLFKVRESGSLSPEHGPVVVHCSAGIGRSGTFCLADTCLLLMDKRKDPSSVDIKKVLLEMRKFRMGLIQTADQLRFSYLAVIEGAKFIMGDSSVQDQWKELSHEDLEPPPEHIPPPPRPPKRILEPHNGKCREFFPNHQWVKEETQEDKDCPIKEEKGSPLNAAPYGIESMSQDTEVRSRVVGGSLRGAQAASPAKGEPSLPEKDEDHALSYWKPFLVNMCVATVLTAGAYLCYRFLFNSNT
As to the kind of experiment: Inhibitory Activity against Recombinant Human PTP1. Summed up:
as §1

Assay [3] addresses T2, M-phase inducer phosphatase 2 (Homo sapiens, UniProt P30305).
T2 sequence (P30305 whole entry): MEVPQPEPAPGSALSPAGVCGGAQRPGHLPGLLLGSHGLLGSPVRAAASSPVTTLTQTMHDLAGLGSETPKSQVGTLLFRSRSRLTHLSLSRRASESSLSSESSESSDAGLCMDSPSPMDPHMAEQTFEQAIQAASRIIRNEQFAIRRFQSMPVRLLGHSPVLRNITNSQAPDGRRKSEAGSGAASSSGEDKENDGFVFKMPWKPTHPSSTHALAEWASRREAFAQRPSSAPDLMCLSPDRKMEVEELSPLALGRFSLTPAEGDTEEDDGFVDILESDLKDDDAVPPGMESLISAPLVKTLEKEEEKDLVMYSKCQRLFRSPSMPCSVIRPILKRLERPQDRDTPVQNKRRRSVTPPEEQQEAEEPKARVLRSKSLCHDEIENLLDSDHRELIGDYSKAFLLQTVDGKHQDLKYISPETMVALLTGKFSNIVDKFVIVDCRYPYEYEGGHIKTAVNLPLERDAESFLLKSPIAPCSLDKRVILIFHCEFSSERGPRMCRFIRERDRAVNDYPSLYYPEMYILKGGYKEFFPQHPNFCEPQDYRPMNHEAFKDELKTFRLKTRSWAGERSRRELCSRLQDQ
The assay is described as follows: Inhibitory activity against recombinant human cell division cycle 25B. A digest of the protocol: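 GST-fusion enzyme (Cdc25B₂, VHR) or human recombinant PTP1B, with O-methyl fluorescein phosphate as substrate in a miniaturized microtiter format. IC50 values were taken from concentration–response data.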

The values below come from ChEMBL document CHEMBL1134280, “Discovery and biological evaluation of a new family of potent inhibitors of the dual specificity protein phosphatase Cdc25” (J Med Chem, 2001).

For orientation: pIC50 means the IC50 on a negative log10 scale, so that one unit is a factor of ten.

Molecules are shown by their SMILES. pIC50: −log10 of the molar value. Bounds are passed on as bounds.

On to `O=C1C(Cl)=C(Cl)C(=O)c2cnccc21`, for which the pIC50 in assay [1] was under 5.00; in assay [2], under 5.00; in assay [3] it was 5.82.

For `COc1cc(CC/N=C2\C=C(O)c3cccnc3C2=O)ccc1O`, the negative-log IC50 (pIC50) in assay [1] is 4.77; in assay [2], under 4.00; in assay [3], 6.35.

Consider `CC(/N=C1\C=C(O)c2ncccc2C1=O)C(O)c1ccccc1` (centres undefined), for which the results for the pIC50 in assay [1], in assay [2] and in assay [3] were under 5.00, under 5.00 and 6.17, respectively.

Regarding `O=C1C(Cl)=C(Cl)C(=O)c2ncncc21`, the values for the negative logarithm of the IC50 (pIC50) in assay [1], in assay [2] and in assay [3] were under 5.00, under 5.00 and 5.32, respectively.

For `O=C1/C(=N\C(Cc2c[nH]c3ccccc23)C(=O)O)C(Cl)=C(O)c2cccnc21` (centres undefined), the negative logarithm of the IC50 (pIC50) is under 5.00 in assay [1], under 5.00 in assay [2] and 4.80 in assay [3].

Regarding `O=C1C(Cl)=C(NCCN2CCOCC2)C(=O)c2cnncc21`, the pIC50 was 5.96 in assay [1], 5.01 in assay [2] and 6.37 in assay [3].

For `O=C1C(Cl)=C(NCCc2c[nH]c3ccccc23)C(=O)c2ncccc21`, the negative logarithm of the IC50 (pIC50) in assay [1] is under 5.00; in assay [2], under 5.00; in assay [3], 5.29.

For `O=C1C(Cl)=C(Cl)C(=O)c2cnncc21`, the negative-log IC50 (pIC50) in assay [1] is under 5.00; in assay [2], under 5.00; in assay [3], 5.05.

For the molecule `O=C1C=CC(=O)c2ncccc21`, the negative-log IC50 (pIC50) in assay [1] is under 5.00; in assay [2], under 5.00; in assay [3], 5.52.

As for `O=C1/C(=N/CCc2cc(Br)c(O)c(Br)c2)C=C(O)c2cccnc21`, the negative-log IC50 (pIC50) in assay [1] is 5.07; in assay [2], 5.10; in assay [3], 6.19.

In the case of `CCCCCCOc1ccc(NC2=C(Cl)C(=O)c3cccnc3C2=O)cc1`, the figures for the pIC50 in assay [1], in assay [2] and in assay [3] were under 5.00, under 5.00 and 6.03, respectively.

For the molecule `O=C1C(Cl)=C(NCCN2CCOCC2)C(=O)c2ncccc21`, the values for the negative-log IC50 (pIC50) in assay [1] and in assay [2] were 5.40 and under 4.00, respectively.

For the molecule `CC(/N=C1\C=C(O)c2cccnc2C1=O)C(O)c1ccccc1` (centres undefined), the negative-log IC50 (pIC50) in assay [1] was 4.80; in assay [2], under 4.00; in assay [3] it was 6.29.

`O=C1C(NCCN2CCOCC2)=C(Cl)C(=O)c2ncccc21`: the values for the pIC50 in assay [1], in assay [2] and in assay [3] were under 5.00, under 5.00 and 6.09, respectively.

Take `O=C1C(Cl)=C(N2CCN(CCOCCO)CC2)C(=O)c2ncccc21`: the negative logarithm of the IC50 (pIC50) is under 5.00 in assay [1], under 5.00 in assay [2] and 6.05 in assay [3].

For the molecule `COC(=O)c1nc(-c2ccc3c(n2)C(=O)C(=N)C(OC)=C3O)c(N)c(-c2ccc(OC)c(OC)c2O)c1C`, the negative logarithm of the IC50 (pIC50) is 5.29 in assay [1], 5.06 in assay [2] and 6.43 in assay [3].

With `O=C1C(Cl)=C(Cl)C(=O)c2ncccc21`, the values for the pIC50 in assay [1], in assay [2] and in assay [3] were under 5.00, under 5.00 and 5.34, respectively.

As for `O=C1C(Cl)=C(NCCN2CCOCC2)C(=O)c2cnccc21`, the values for the pIC50 in assay [1], in assay [2] and in assay [3] were under 5.00, under 5.00 and 6.23, respectively.

`O=C1C(Cl)=C(NC2CCc3ccccc32)C(=O)c2ncccc21` (centres undefined): the negative logarithm of the IC50 (pIC50) in assay [3] was 6.52.
